Experimental data from article PMC3425077 (Indian Journal of Pharmaceutical Sciences, 2011).

Key:
Assay type in all cases: in vivo
[1] = tested on: carrageenan induced rat paw edema; experiment: Carrageenan induced rat paw edema method; settings: dose mg/Kg b.w.: Std (Aspirin) 200, 4a-4d 100, 4e 200, 4f 75
Method in brief: (§1)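 Animals given test compound or standard were compared with a control group of animals. Significance of the differences between treatment and control was assessed by Student's t test.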

ulcers = experiment: Ulcerogenic activity, arbitrary scoring of ulcer severity; settings: dose mg/Kg b.w.: Std (Aspirin) 200, 4a-4d 100, 4e 200, 4f 75
[2] = tested on: radiant heat induced rat tail flick; experiment: Radiant heat induced rat tail flick method; settings: dose mg/Kg b.w.: Std (Aspirin) 200, 4a-4d 100, 4e 200, 4f 75
Method in brief: as §1

adrenal gland weight = experiment: Adrenal weight change method; settings: suppression of adrenal gland weight; dose mg/Kg b.w.: Std (Aspirin) 200, 4a-4d 100, 4e 200, 4f 75
Method in brief: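 Adrenal weight change was one of the anti-inflammatory methods. Treated groups were compared with a control group of animals by Student's t test and marked significant or non-significant.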

## CC(=O)Oc1ccccc1C(=O)O [Aspirin]
[1]; after 1 h
  Antiinflammatory activity Percentage inhibition Carrageenan method 1 h: 54.84%
[1]; after 3 h
  Antiinflammatory activity Percentage inhibition Carrageenan method 3 h: 55.05%
[1]; after 5 h
  Antiinflammatory activity Percentage inhibition Carrageenan method 5 h: 73.81%
ulcers
  Ulcer index: 43.33
[2]
  Analgesic activity percent protection Rat tail flicK method: 49.39%
Adrenal gland weight
  Antiinflammatory activity Percentage inhibition Adrenal weight method: 50.13%
